Data set [1] deals with T1, Steroid 17-alpha-hydroxylase/17,20 lyase (Homo sapiens, UniProt P05093).
T1 sequence (P05093 whole entry): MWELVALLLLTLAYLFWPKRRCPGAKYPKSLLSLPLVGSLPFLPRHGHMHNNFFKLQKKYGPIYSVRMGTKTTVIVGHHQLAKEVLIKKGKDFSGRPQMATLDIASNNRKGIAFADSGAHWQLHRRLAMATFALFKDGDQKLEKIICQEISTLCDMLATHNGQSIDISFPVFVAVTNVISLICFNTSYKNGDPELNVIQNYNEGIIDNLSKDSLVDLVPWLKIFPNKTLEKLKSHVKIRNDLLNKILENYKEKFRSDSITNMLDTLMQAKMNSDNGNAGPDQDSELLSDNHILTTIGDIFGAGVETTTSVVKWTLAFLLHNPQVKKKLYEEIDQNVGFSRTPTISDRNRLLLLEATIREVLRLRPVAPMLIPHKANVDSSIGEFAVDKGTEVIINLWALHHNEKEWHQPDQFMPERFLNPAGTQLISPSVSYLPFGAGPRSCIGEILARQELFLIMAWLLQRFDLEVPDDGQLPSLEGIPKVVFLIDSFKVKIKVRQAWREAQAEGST
Nature of the data set: Inhibition of CYP17A1 in human adrenal microsomes using [3H]-pregnenolone as substrate incubated for 90 mins by scintillation proximity assay in presence of NADPH. The arrangement: species or system Adrenal gland. (In general: In a scintillation proximity assay essentially only radioactivity close to the scintillant gives light.)

Data set [2] has as its target T2, Steroid 17-alpha-hydroxylase/17,20 lyase (Macaca fascicularis, UniProt Q2XVA1).
T2 sequence (Q2XVA1 whole entry): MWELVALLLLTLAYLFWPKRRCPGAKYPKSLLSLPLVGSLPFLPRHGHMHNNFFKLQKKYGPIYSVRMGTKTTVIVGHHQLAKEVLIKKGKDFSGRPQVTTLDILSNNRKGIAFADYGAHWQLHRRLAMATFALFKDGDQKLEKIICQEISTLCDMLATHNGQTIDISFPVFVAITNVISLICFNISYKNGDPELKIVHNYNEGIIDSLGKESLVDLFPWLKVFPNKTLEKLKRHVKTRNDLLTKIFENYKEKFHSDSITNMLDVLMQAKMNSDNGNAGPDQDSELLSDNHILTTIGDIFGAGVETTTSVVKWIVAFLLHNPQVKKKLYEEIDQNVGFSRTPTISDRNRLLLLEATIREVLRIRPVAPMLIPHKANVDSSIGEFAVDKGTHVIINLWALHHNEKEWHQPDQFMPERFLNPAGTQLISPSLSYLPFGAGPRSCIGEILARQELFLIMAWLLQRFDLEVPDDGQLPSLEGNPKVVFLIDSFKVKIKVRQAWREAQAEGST
Kind of data set: Inhibition of CYP17A1 in cynomolgus monkey adrenal microsomes using [3H]-pregnenolone as substrate incubated for 45 mins by scintillation proximity assay in presence of NADPH. Details: species or system Adrenal gland; call rule not given here.

Data set [3] concerns the target T2, Steroid 17-alpha-hydroxylase/17,20 lyase. Kind of data set: Inhibition of CYP17A1 in cynomolgus monkey using [3H]-pregnenolone as substrate incubated for 45 mins by scintillation proximity assay in presence of NADPH.
In data set [4] the target is T3, Cytochrome P450 11B1, mitochondrial (Homo sapiens, UniProt P15538).
T3 sequence (P15538 whole entry): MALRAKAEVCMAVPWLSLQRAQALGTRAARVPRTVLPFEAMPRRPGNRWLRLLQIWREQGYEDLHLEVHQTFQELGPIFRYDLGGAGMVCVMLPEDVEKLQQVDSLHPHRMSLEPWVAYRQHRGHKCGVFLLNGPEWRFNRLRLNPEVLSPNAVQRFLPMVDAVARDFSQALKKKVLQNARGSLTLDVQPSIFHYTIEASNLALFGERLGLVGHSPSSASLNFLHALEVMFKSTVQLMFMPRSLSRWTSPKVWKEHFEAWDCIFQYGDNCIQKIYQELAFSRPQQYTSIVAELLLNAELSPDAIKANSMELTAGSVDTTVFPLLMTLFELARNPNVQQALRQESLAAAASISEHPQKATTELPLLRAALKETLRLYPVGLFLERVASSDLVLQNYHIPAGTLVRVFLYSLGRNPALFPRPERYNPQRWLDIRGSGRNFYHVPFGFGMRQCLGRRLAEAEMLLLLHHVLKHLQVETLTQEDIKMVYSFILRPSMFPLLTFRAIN
Kind of data set: Inhibition of CYP11B1 in human H295R cells using deoxycorticosterone as substrate incubated for 48 hrs by LC-MS method. It counts as ADME, cell-based.

Data set [5] in a line: Inhibition of cynomolgus monkey CYP21A2 using hydroxy progesterone as substrate incubated for 120 mins by LC-MS method. Details: species or system Macaca fascicularis.
Data set [6] can be described thus: Inhibition of cynomolgus monkey CYP11B1 using hydroxy progesterone as substrate incubated for 120 mins by LC-MS method. Details: species or system Macaca fascicularis.
Data set [7] has as its system Cynomolgus monkey. Kind of data set: Increase in progesterone level in one day castrated cynomolgus monkey at 42 mg/kg, po bid for 24 hrs by radiometric immunoassay. It counts as ADME, organism-based, Macaca fascicularis. Particulars: in vivo.
In data set [8] the test system is Cynomolgus monkey. Kind of data set: Decrease in cortisol level in one day castrated cynomolgus monkey at 42 mg/kg, po bid for 24 hrs by radiometric immunoassay. Particulars: in vivo. It counts as ADME, organism-based, Macaca fascicularis. The arrangement: scale not given: the % may be the effect or the level left.
A short description of data set [9]: Tmax in one day castrated cynomolgus monkey at 42 mg/kg, po bid measured after second dose administered at 8 hrs. It counts as ADME, organism-based, Macaca fascicularis. Particulars: male, in vivo. Summed up:
(§1)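 Castrated cynomolgus monkeys were studied over one day with oral BID dosing at time 0 and 8 h. Plasma levels were sampled at set time points over 1–24 h and reported as average ± standard deviation in nM, n = 4.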

Data set [10] in a line: Tmax in one day castrated cynomolgus monkey at 42 mg/kg, po bid. Conditions: male, in vivo. It counts as ADME, organism-based, Macaca fascicularis. In outline: as §1
The target of data set [11] is T2, Steroid 17-alpha-hydroxylase/17,20 lyase. Kind of data set: In vivo inhibition of CYP17A1 in one day castrated cynomolgus monkey assessed as reduction in testosterone level in plasma at 42 mg/kg, po bid for 24 hrs by radiometric immunoassay. It counts as organism-based.
Data set [12] addresses T1, Steroid 17-alpha-hydroxylase/17,20 lyase. Kind of data set: Inhibition of human CYP17A1 expressed in HEK293 cell microsomes using [3H]-pregnenolone as substrate incubated for 45 mins by scintillation proximity assay in presence of NADPH.
The next data set has as its target T4, Cytochrome P450 1A2 (Homo sapiens, UniProt P05177).
T4 sequence (P05177 whole entry): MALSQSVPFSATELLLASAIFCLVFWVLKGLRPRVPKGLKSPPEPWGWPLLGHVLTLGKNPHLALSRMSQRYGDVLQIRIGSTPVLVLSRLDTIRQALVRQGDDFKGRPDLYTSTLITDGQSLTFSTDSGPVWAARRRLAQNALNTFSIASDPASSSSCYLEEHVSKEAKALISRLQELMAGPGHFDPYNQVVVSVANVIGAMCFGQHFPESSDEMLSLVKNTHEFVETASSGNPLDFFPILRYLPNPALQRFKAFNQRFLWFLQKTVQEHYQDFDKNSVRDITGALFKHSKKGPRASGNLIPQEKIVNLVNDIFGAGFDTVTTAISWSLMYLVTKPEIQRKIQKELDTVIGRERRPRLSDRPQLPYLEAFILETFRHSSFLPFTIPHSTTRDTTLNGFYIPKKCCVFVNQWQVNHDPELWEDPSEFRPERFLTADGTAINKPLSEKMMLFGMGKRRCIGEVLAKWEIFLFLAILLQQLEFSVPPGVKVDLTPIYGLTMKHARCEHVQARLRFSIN
Kind of data set: Inhibition of CYP1A2 (unknown origin). It counts as ADME.

Data set [13] can be described thus: Metabolic stability in human liver microsomes assessed as parent compound remaining at 0.5 uM incubated for 10 mins. It counts as ADME. Conditions: read-out: Stability. Summed up:
(§2)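 Compound at 0.5 μM was incubated with human, mouse or cynomolgus liver microsomes for 10 min.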

Data set [14] can be described thus: Metabolic stability in mouse liver microsomes assessed as parent compound remaining at 0.5 uM incubated for 10 mins. It counts as ADME. Conditions: read-out: Stability. In outline:
as §2
In general terms: Microsomes from liver hold many membrane-bound enzymes, among them those of drug oxidation.

A short description of data set [15]: Metabolic stability in cynomolgus monkey liver microsomes assessed as parent compound remaining at 0.5 uM incubated for 10 mins. It counts as ADME, Macaca fascicularis. Conditions: read-out: Stability. In outline: as §2
Data set [16] addresses T1, Steroid 17-alpha-hydroxylase/17,20 lyase. Kind of data set: Selectivity ratio of human CYP17A1 hydroxylase activity expressed in Escherichia coli using pregnenolone substrate to human CYP17A1 lyase activity expressed in HEK293 cell microsomes using [3H]-hydroxypregnenolone substrate. In outline:
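Hydroxylase and lyase activities were run with different enzyme preparations, so the hydroxylase/lyase ratios are estimates.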

Data on twelve compounds can be found in ChEMBL document CHEMBL3779801, “Discovery of the Selective CYP17A1 Lyase Inhibitor BMS-351 for the Treatment of Prostate Cancer” (ACS Med Chem Lett, 2016).

In general, IC50 refers to the midpoint of a concentration-inhibition curve. The term Tmax denotes the time at which the peak concentration occurs. `C[C@]12CC[C@H](O)CC1=CC[C@@H]1C2CC[C@]2(C)C(c3cccnc3)=CCC12` (some centres undefined): the IC50 in [1] came to 21 nM; in data set [2], 3 nM; in data set [3], 2 nM; in data set [4] it was 872 nM; in data set [5], 149 nM; in data set [6], 2460 nM. The Activity was 1247% with Cynomolgus monkey [7] and 80% in the data set on Cynomolgus monkey [8]. Further, the time of peak concentration (Tmax) in data set [9] worked out at 9.5 h; in data set [10], 1 h. Also, the “inhibition (INH)” value in data set [11] was “Active”.
Turning to `Cc1ccncc1-c1cccc2c1cnn2-c1ccccn1`, the IC50 stood at 2 nM in data set [12] and 140 nM at Cytochrome P450 1A2. The remaining at 10 min, 0.5 µM stood at 95% in data set [13], 8% in data set [14] and 19% in data set [15].
Turning to `Cc1ccncc1-c1cccc2c1cnn2-c1nccs1`, the IC50 was determined as 4 nM in [12] and 80 nM at Cytochrome P450 1A2. The remaining at 10 min, 0.5 µM in data set [13] turned out to be 69%; in data set [14] it was 8%.
Taken in the same sequence, the figures for `Cc1ccncc1-c1cccc2c1cnn2-c1ccc(F)cc1` were 5 nM, 190 nM, 100% and 11%.
In the case of `Cc1ccncc1-c1cccc2c1cnn2-c1cccnn1`, the IC50 came to 3 nM in [12] and 270 nM on Cytochrome P450 1A2. Further, the remaining at 10 min, 0.5 µM is 89% in [13] and 17% in [14].
Turning to `Cc1ccncc1-c1cccc2c1cnn2-c1ccccc1`, the IC50 in data set [12] was determined as 4 nM; against Cytochrome P450 1A2 it was 119 nM. In addition, the results for the remaining at 10 min, 0.5 µM in [13], in [14] and in data set [15] were 78%, 4% and 39%, respectively.
Turning to `Cc1ccncc1-c1cccc2c1cnn2-c1cnccn1`, the IC50 in [12] came to 5 nM; against Cytochrome P450 1A2, 4000 nM. The remaining at 10 min, 0.5 µM came out at 72% in data set [13], 7% in [14] and 53% in data set [15].
Consider `Cc1ccncc1-c1cccc2c1ncn2-c1nccs1`, for which the IC50 in data set [12] stood at 8 nM; against Cytochrome P450 1A2, 75 nM. For the same compound, the remaining at 10 min, 0.5 µM was found to be 92% in data set [13], 16% in data set [14] and 42% in [15]. Besides, in data set [16], the Selectivity ratio is 14.
Turning to `Cc1ccncc1-c1cccc2c1ncn2-c1cscn1`, the concentration for half-maximal inhibition (IC50) was found to be 8 nM in data set [12] and 150 nM on Cytochrome P450 1A2. The remaining at 10 min, 0.5 µM was 90% in [13], 42% in data set [14] and 50% in [15].
On to `Cc1ccncc1-c1cccc2c1ncn2-c1ccccn1`, for which the half-maximal inhibitory concentration (IC50) is 6 nM in [12] and 94 nM at Cytochrome P450 1A2. The remaining at 10 min, 0.5 µM in data set [13] came out at 96%; in data set [14] it was 33%; in data set [15], 100%. The Selectivity ratio in [16] is 8.
With `Cc1ccncc1-c1cccc2c1cnn2-c1cscn1`, the IC50 in data set [12] is 5 nM; at Cytochrome P450 1A2, 70 nM. For the same compound, the remaining at 10 min, 0.5 µM in [13] worked out at 62%; in data set [14], 12%.
Compound `Cc1ccncc1-c1cccc2c1ncn2-c1cnccn1` yielded an IC50 on Cytochrome P450 1A2 of 180 nM. In addition, the results for the remaining at 10 min, 0.5 µM in data set [13], in [14] and in data set [15] were 98%, 59% and 83%, respectively. Also, in data set [16], the Selectivity ratio is on record as 18.
